In ChEMBL document CHEMBL1131077, “3,5-Dihydro-4H-2,3-benzodiazepine-4-thiones: a new class of AMPA receptor antagonists” (J Med Chem, 1998):

Experiments:
[1] = Relative lipophilicity; type: physicochemical; details: TLC, acetone/water 2:1 mobile phase
Summary of the method: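 Reversed-phase TLC on plates pre-dried 1 h at 105 °C, developed in acetone/water 2:1 (v/v); 1 µL of 3 mg/mL CHCl3 solution spotted. Rf averaged over five runs with varied spot positions; Rm = log[(1/Rf) − 1].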

Mus musculus [2] = species: Mus musculus; experiment: (§1) Dose which induced 50% of mice to fall from the rotarod; type: functional
Summary of the method: (§2)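 Male Swiss mice (20–26 g, 48–54 days old), groups of 10, pretrained on a 3 cm rotarod at 8 rpm; tested 30 min after ip dosing. Failure meant falling within 2 min. TD50 by Litchfield–Wilcoxon, at least 32 animals.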

Mus musculus [3] = species: Mus musculus; experiment: Anticonvulsant activity against audiogenic seizures in DBA/2 mice (value required to prevent clonic phases of seizures).; type: functional
Summary of the method: (§3)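 DBA/2 mice (8–12 g, 22–25 days old, either sex), groups of 10, given drug or vehicle ip (50% DMSO/50% saline, 0.1 mL/10 g) 30 min before auditory stimulation; latency and incidence of seizure phases scored. ED50 per phase by Litchfield–Wilcoxon, at least 32 animals per value.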

Mus musculus [4] = species: Mus musculus; experiment: Anticonvulsant activity against clonic phase of the audiogenic seizures after pretreatment with aniracetam in DBA/2 mice; type: functional
Summary of the method: (§4)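 DBA/2 mice (8–12 g, 22–25 days old, either sex) pretreated with aniracetam, then given the benzodiazepine ip in 50% DMSO/50% saline; sound stimulation 30 min after dosing, with clonic or tonic phase scored. ED50 by Litchfield–Wilcoxon (at least 32 animals), compared with benzodiazepine alone.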

Mus musculus [5] = species: Mus musculus; experiment: Anticonvulsant activity against audiogenic seizures in DBA/2 mice (value required to prevent tonic phases of seizures).; type: functional; summary of the method: as §3
[6] = Therapeutic index (TD50/ED50) from the clonic phase of the audiogenic seizures
Summary of the method: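 Ratio of rotarod TD50 (Swiss mice, 30 min after ip dosing) to ED50 for clonic phase of audiogenic seizures in DBA/2 mice (30 min after ip dosing). Both values from Litchfield–Wilcoxon fits, in µmol/kg.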

Mus musculus [7] = experiment: Anticonvulsant activity against tonic seizures induced by icv injection of AMPA in DBA/2 mice; type: functional; details: central
Mus musculus [8] = species: Mus musculus; experiment: Anticonvulsant activity against clonic phase of the audiogenic seizures after concomitant with flumazenil at 8.24 umol dose in DBA/2 mice; type: functional
Summary of the method: (§5)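 DBA/2 mice (8–12 g, 22–25 days old, either sex) given test drug ip in 50% DMSO/50% saline together with flumazenil at the stated dose, then auditory stimulation 30 min after dosing; clonic or tonic phase scored in groups of 10. ED50 by Litchfield–Wilcoxon, at least 32 animals per value.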

Mus musculus [9] = experiment: Anticonvulsant activity against clonic seizures induced by icv injection of AMPA in DBA/2 mice; type: functional; details: central
Mus musculus [10] = species: Mus musculus; experiment: Anticonvulsant activity against tonic phase of the audiogenic seizures after concomitant with flumazenil at 8.24 umol dose in DBA/2 mice; type: functional; summary of the method: as §5
Mus musculus [11] = species: Mus musculus; experiment: Anticonvulsant activity against maximal electroshock (MES) seizures in swiss mice; type: functional
Summary of the method: (§6)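 Swiss mice dosed ip (50% DMSO/saline) 45 min before ear-clip electroshock (50 mA, 20 ms pulses, 35 Hz, 400 ms). Protection taken as abolition of tonic hindlimb extension. Four to five doses, 8–10 mice each; ED50 by Litchfield–Wilcoxon.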

Mus musculus [12] = species: Mus musculus; experiment: Anticonvulsant activity against clonic phase of the audiogenic seizures after concomitant with flumazenil at 24.72 umol dose in DBA/2 mice; type: functional; summary of the method: as §5
Mus musculus [13] = species: Mus musculus; experiment: Anticonvulsant activity against tonic phase of the audiogenic seizures after pretreatment with aniracetam in DBA/2 mice; type: functional; summary of the method: as §4
Mus musculus [14] = species: Mus musculus; experiment: Anticonvulsant activity against pentylenetetrazole (PTZ)-induced seizures in swiss mice; type: functional
Summary of the method: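 Male Swiss mice (20–26 g, 42–48 days old) dosed ip in 50% DMSO/saline 45 min before PTZ 85 mg/kg sc (CD97); watched 30 min. Protection meant no clonic spasm lasting at least 5 s. ED50 by Litchfield–Wilcoxon.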

[15] = as §1; type: ADME; details: mouse, in vivo; summary of the method: as §2
Mus musculus [16] = species: Mus musculus; experiment: Anticonvulsant activity against tonic phase of the audiogenic seizures after concomitant with flumazenil at 24.72 umol dose in DBA/2 mice; type: functional; summary of the method: as §5
Mus musculus [17] = species: Mus musculus; experiment: Anticonvulsant activity against maximal electroshock (MES ) seizures in swiss mice; type: functional; summary of the method: as §6

Question: For `COc1cc2c(cc1OC)C(c1cccc([N+](=O)[O-])c1)=NN=C(S)C2`, which Rm [1] is on record?
Answer: 0.092

Question: Which Rm [1] does the source give for `COc1cc2c(cc1OC)C(c1ccc(N)cc1)=NN(C)C(=O)C2` here?
Answer: -0.421

Question: And the TD50 (Mus musculus [2])?
Answer: 159 µmol/kg

Question: For `COc1cc2c(cc1OC)C(c1ccc([N+](=O)[O-])cc1)=NNC(=O)C2`, which Rm [1] is on record?
Answer: -0.113

Question: Which Rm [1] does the source give for `COc1cc2c(cc1OC)C(c1ccc(Br)cc1)=NNC(=O)C2` here?
Answer: 0.035

Question: What about the TD50 (Mus musculus [2]) of the same molecule?
Answer: 226 µmol/kg

Question: With `COc1cc2c(cc1OC)C(c1ccc([N+](=O)[O-])cc1)=NN(C)C(=O)C2` as the molecule, how does the Rm [1] read?
Answer: 0.11

Question: With `COc1cc2c(cc1OC)C(c1cccc([N+](=O)[O-])c1)=NNC(=O)C2` as the molecule, how does the Rm [1] read?
Answer: -0.135

Question: Which results are given for `COc1cc2c(cc1OC)C(c1cccc(N)c1)=NNC(=O)C2`?
Answer: Rm [1]: -0.542; TD50 (Mus musculus [2]): 51.5 µmol/kg

Question: For `COc1cc2c(cc1OC)C(c1ccccc1)=NNC(=O)C2`, which ED50 (Mus musculus [3]) is on record?
Answer: 33.9 µmol/kg

Question: What about the Rm [1] of the same molecule?
Answer: -0.244

Question: With `COc1cc2c(cc1OC)C(c1ccc(N)cc1)=NNC(=O)C2` as the molecule, how does the Rm [1] read?
Answer: -0.63

Question: And the ED50 (Mus musculus [4])?
Answer: 65.4 µmol/kg

Question: With `COc1cc2c(cc1OC)C(c1ccccc1)=NN(C)C(=O)C2` as the molecule, how does the Rm [1] read?
Answer: -0.003

Question: And the TD50 (Mus musculus [2])?
Answer: 154 µmol/kg

Question: Which Rm [1] does the source give for `COc1cc2c(cc1OC)C(c1ccc(Cl)cc1)=NNC(=O)C2` here?
Answer: 0.012

Question: And the TD50 (Mus musculus [2])?
Answer: 240 µmol/kg

Question: For `COc1cc2c(cc1OC)C(c1ccc(Br)cc1)=NN(C)C(=O)C2`, which Rm [1] is on record?
Answer: 0.263

Question: Which ED50 (Mus musculus [3]) does the source give for `COc1cc2c(cc1OC)C(c1ccccc1)=NN(C)C(=S)C2` here?
Answer: 30.6 µmol/kg

Question: And the Rm [1]?
Answer: 0.282

Question: What about the ED50 (Mus musculus [5]) of the same molecule?
Answer: 24.7 µmol/kg

Question: What about the TD50 (Mus musculus [2]) of the same molecule?
Answer: 97.1 µmol/kg

Question: And the selectivity ratio [6]?
Answer: 3.17

Question: For `COc1cc2c(cc1OC)C(c1ccc(Cl)cc1)=NN=C(S)C2`, which ED50 (Mus musculus [3]) is on record?
Answer: 82.4 µmol/kg

Question: And the Rm [1]?
Answer: 0.244

Question: What about the ED50 (Mus musculus [5]) of the same molecule?
Answer: 55 µmol/kg

Question: What about the TD50 (Mus musculus [2]) of the same molecule?
Answer: 193 µmol/kg

Question: What about the selectivity ratio [6] of the same molecule?
Answer: 3.26

Question: With `COc1cc2c(cc1OC)C(c1cccc(N)c1)=NN=C(S)C2` as the molecule, how does the ED50 (Mus musculus [3]) read?
Answer: 18.8 µmol/kg

Question: And the Rm [1]?
Answer: -0.259

Question: What about the ED50 (Mus musculus [5]) of the same molecule?
Answer: 9.1 µmol/kg

Question: What about the TD50 (Mus musculus [2]) of the same molecule?
Answer: 76.7 µmol/kg

Question: What about the selectivity ratio [6] of the same molecule?
Answer: 4.08

Question: Which ED50 (Mus musculus [3]) does the source give for `COc1cc2c(cc1OC)C(c1ccc(N)cc1)=NN(C)C(=S)C2` here?
Answer: 29.8 µmol/kg

Question: And the Rm [1]?
Answer: -0.072

Question: And the ED50 (Mus musculus [5])?
Answer: 20.3 µmol/kg

Question: And the TD50 (Mus musculus [2])?
Answer: 130 µmol/kg

Question: And the selectivity ratio [6]?
Answer: 4.35

Question: Which results are given for `COc1cc2c(cc1OC)C(c1ccccc1)=NN=C(S)C2`?
Answer: ED50 (Mus musculus [3]): 19.7 µmol/kg; ED50 (Mus musculus [7]): 31.1 µmol/kg; ED50 (Mus musculus [8]): 22.4 µmol/kg; ED50 (Mus musculus [9]): 43.1 µmol/kg; Rm [1]: 0.014; ED50 (Mus musculus [10]): 13.6 µmol/kg; ED50 (Mus musculus [5]): 15 µmol/kg; ED50 (Mus musculus [11]): 27.8 µmol/kg; ED50 (Mus musculus [12]): 19.3 µmol/kg; ED50 (Mus musculus [4]): 98 µmol/kg; ED50 (Mus musculus [13]): 69.1 µmol/kg; selectivity ratio [6]: 5.02; ED50 (Mus musculus [14]): 33.7 µmol/kg; TD50 [15]: 98.9 µmol/kg; ED50 (Mus musculus [16]): 12.6 µmol/kg

Question: Which results are given for `COc1cc2c(cc1OC)C(c1ccc(Br)cc1)=NN=C(S)C2`?
Answer: ED50 (Mus musculus [3]): 52.1 µmol/kg; Rm [1]: 0.269; ED50 (Mus musculus [5]): 33.3 µmol/kg; TD50 (Mus musculus [2]): 73 µmol/kg; selectivity ratio [6]: 1.4

Question: Which ED50 (Mus musculus [3]) does the source give for `COc1cc2c(cc1OC)C(c1ccc(Br)cc1)=NN(C)C(=S)C2` here?
Answer: 105 µmol/kg

Question: What about the Rm [1] of the same molecule?
Answer: 0.575

Question: What about the ED50 (Mus musculus [5]) of the same molecule?
Answer: 60.4 µmol/kg

Question: Which ED50 (Mus musculus [3]) does the source give for `COc1cc2c(cc1OC)C(c1ccc(N)cc1)=NN=C(S)C2` here?
Answer: 6.3 µmol/kg

Question: And the ED50 (Mus musculus [7])?
Answer: 11.9 µmol/kg

Question: What about the ED50 (Mus musculus [8]) of the same molecule?
Answer: 6.9 µmol/kg

Question: What about the ED50 (Mus musculus [9]) of the same molecule?
Answer: 17.1 µmol/kg

Question: And the Rm [1]?
Answer: -0.308

Question: And the ED50 (Mus musculus [10])?
Answer: 3.24 µmol/kg

Question: What about the ED50 (Mus musculus [17]) of the same molecule?
Answer: 7.75 µmol/kg

Question: What about the ED50 (Mus musculus [5]) of the same molecule?
Answer: 3.3 µmol/kg

Question: And the ED50 (Mus musculus [12])?
Answer: 7.1 µmol/kg

Question: What about the ED50 (Mus musculus [4]) of the same molecule?
Answer: 46.1 µmol/kg

Question: What about the ED50 (Mus musculus [13]) of the same molecule?
Answer: 38.5 µmol/kg

Question: What about the selectivity ratio [6] of the same molecule?
Answer: 6.76

Question: What about the ED50 (Mus musculus [14]) of the same molecule?
Answer: 15.4 µmol/kg

Question: What about the TD50 [15] of the same molecule?
Answer: 42.6 µmol/kg

Question: And the ED50 (Mus musculus [16])?
Answer: 3.22 µmol/kg

Question: With `COc1cc2c(cc1OC)C(c1ccc([N+](=O)[O-])cc1)=NN(C)C(=S)C2` as the molecule, how does the ED50 (Mus musculus [3]) read?
Answer: 103 µmol/kg

Question: And the Rm [1]?
Answer: 0.333

Question: And the ED50 (Mus musculus [5])?
Answer: 81.5 µmol/kg

Question: Which ED50 (Mus musculus [3]) does the source give for `COc1cc2c(cc1OC)C(c1ccc([N+](=O)[O-])cc1)=NN=C(S)C2` here?
Answer: 93.4 µmol/kg

Question: And the Rm [1]?
Answer: 0.122

Question: What about the ED50 (Mus musculus [5]) of the same molecule?
Answer: 69.8 µmol/kg

Question: What about the TD50 (Mus musculus [2]) of the same molecule?
Answer: > 150 µmol/kg

Question: With `CC1=NN=C(c2ccc(N)cc2)c2cc3c(cc2C1)OCO3` [GYKI-52466] as the molecule, how does the Rm [1] read?
Answer: -0.308
